Data set [1] is described as follows: Metal chelating activity assessed as compound-Cu2+ complex formation at 50 uM measured after 40 mins in absence of H2O2 by UV spectrophotometric method. A digest of the protocol:
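Stock in DMSO diluted into PBS (10 mM, pH 7.4) to a final 50 µM, with 50 µM CuCl₂ added and no H₂O₂. UV spectrum recorded over 40 min at room temperature.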

Data set [2] can be described thus: Stability of compound in DMEM with 10% fetal bovine serum assessed as parent compound remaining measured after 24 hrs by RP-HPLC analysis. Format: cell-free. The procedure, abridged:
(§1)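 Compound (1 µM) stirred at 37 °C either in PBS (pH 5.0, 7.4 or 10.0) containing 5% DMSO or in DMEM with 10% FBS. Aliquots were analysed by RP-HPLC (0.1% TFA water/methanol gradient, 256 nm) for remaining intact compound, up to 24 h.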

The nature of data set [3]: Prodrug activation in OH at 100 uM measured after 1 hr by RP-HPLC analysis. The procedure, abridged: (§2)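 Compound (100 µM) incubated at 37 °C for 1 h with one of: ROS species (1 mM), NO solution (1 mM), GSH (200 µM), CuCl₂ (10 µM) or FeCl₃ (10 µM). Percent decomposed was determined by RP-HPLC (ODS column, 0.1% TFA water/methanol gradient, 1 mL/min, 256 nm).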
In data set [4] the test system is PANC-1. Kind of data set: Cytotoxicity against human PANC-1 cells assessed as reduction in cell viability measured after 48 hrs in presence of CuCl2 by MTT assay. Format: functional, cell-based. To be noted: PANC-1, 48 h. A digest of the protocol:
(§3)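 Cells seeded 6 × 10⁴ per well, cultured 24 h at 37 °C under 5% CO₂, then exposed to compound for 48 h, with or without 50 µM CuCl₂ or FeCl₃ co-incubation. MTT added for 4 h at 37 °C, formazan dissolved in DMSO, A490 read. IC50 reported as mean (SD), n = 3.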

Data set [5] deals with PANC-1. Briefly: Cytotoxicity against human PANC-1 cells assessed as reduction in cell viability measured after 48 hrs by MTT assay. To be noted: PANC-1, 48 h. The class given is functional, cell-based. A digest of the protocol:
as §3
On the technique in general: Formazan colour is commonly taken as a measure of viable cells.

Data set [6] relates to SW1990. Briefly: Induction of apoptosis in human SW1990 cells assessed as increase in cleaved caspase-3 expression at 8 to 12 uM measured after 24 hrs by Western blot analysis. The class given is functional, cell-based. The settings on record: dose 8-12 µM. The procedure, abridged:
(§4)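 SW1990 cells seeded 5 × 10⁵ per well and grown 24 h at 37 °C, then treated 24 h. Lysates quantified by BCA, resolved by SDS-PAGE and transferred to nitrocellulose. Blocked in 5% milk, probed overnight at 4 °C for cleaved caspase-3, cleaved caspase-9, Bax and Bcl-2, then HRP secondary 2 h. ECL detection.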
(In western blotting, separated proteins are transferred to a membrane and probed.)

The nature of data set [7]: Stability of compound in pH 10 PBS buffer assessed as parent compound remaining measured after 24 hrs by RP-HPLC analysis. The settings on record: read-out: Stabilty. The class given is physicochemical. The procedure, abridged:
as §1

Data set [8] deals with SW1990. Briefly: Cytotoxicity against human SW1990 cells assessed as reduction in cell viability measured after 48 hrs by MTT assay. The settings on record: SW1990, 48 h. Format: functional, cell-based. A digest of the protocol: as §3
Data set [9] concerns SW1990. Kind of data set: Antitumor activity against human SW1990 cells xenografted in Balb/c nude mouse assessed as tumor growth inhibition at 20 mg/kg, iv administered every 3 days measured after 21 days relative to control. Format: functional. The settings on record: 504 h, time 21 day, read-out: TGI. The procedure, abridged:
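Male BALB/c nude mice, 3–5 weeks old, given 1 × 10⁷ SW1990 cells subcutaneously; when tumors reached about 65 mm³, randomised to groups of eight. Saline vehicle control, dosing intravenously every three days. Tumor size monitored every two days for three weeks; tumors dissected at sacrifice on day 21, volume = d² × D/2 (d smallest, D largest diameter). Mean ± SD.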
On the technique in general: In xenograft studies the graft and the host belong to different species.

Data set [10] concerns SW1990. Briefly: Induction of mitochondrial membrane potential loss in human SW1990 cells at 8 to 12 uM measured after 24 hrs by JC1 staining based flow cytometry. To be noted: dose 8-12 µM. The class given is functional, cell-based. The procedure, abridged:
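SW1990 cells seeded at 5 × 10⁵ per well, grown 24 h, then exposed to compound for 24 h. Stained with JC-1 per kit instructions. Flow cytometry gave the percentage of cells with healthy or collapsed mitochondrial membrane potential. Mean ± SD, n = 3.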

Data set [11] deals with SW1990. Briefly: Induction of apoptosis in human SW1990 cells assessed as increase in Bax-2 expression at 8 to 12 uM measured after 24 hrs by Western blot analysis. The class given is functional, cell-based. To be noted: dose 8-12 µM. The procedure, abridged:
as §4

Data set [12] can be described thus: Stability of compound in pH 5 PBS buffer assessed as parent compound remaining measured after 24 hrs by RP-HPLC analysis. The settings on record: read-out: Stabilty. Format: physicochemical. The procedure, abridged: as §1
Data set [13] deals with SW1990. Kind of data set: Induction of apoptosis in human SW1990 cells assessed as increase in cleaved caspase-9 expression at 8 to 12 uM measured after 24 hrs by Western blot analysis. Format: functional, cell-based. To be noted: dose 8-12 µM. The procedure, abridged: as §4
The nature of data set [14]: Prodrug activation in ClO- at 100 uM measured after 1 hr by RP-HPLC analysis. The procedure, abridged:
as §2

Data set [15] is described as follows: Drug metabolism in human SW1990 cells assessed as nitric oxide release at 8 to 12 uM measured after 24 hrs by DAF-FM DA probe based flow cytometry. The class given is ADME, cell-based. To be noted: sw1990, 24 h, dose 8-12 µM. The procedure, abridged:
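SW1990 cells at 80% confluence loaded with 5 µM DAF-FM DA for 20 min at 37 °C, rinsed, then incubated with compound. Optional 1 h pretreatment with 50 µM carboxyl-PTIO before 12 µM treatment. Fluorescence read by flow cytometry (ex 495 / em 515 nm). Mean ± SD, n = 3.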

Data set [16] deals with SW1990. Briefly: Cytotoxicity against human SW1990 cells assessed as reduction in cell viability measured after 48 hrs in presence of FeCl3 by MTT assay. Format: functional, cell-based. The settings on record: SW1990, 48 h. The procedure, abridged:
as §3

Data set [17] is described as follows: Drug metabolism in human SW1990 cells assessed as nitric oxide release by measuring increase in 3-nitrotyrosine-containing cytochrome-c expression at 8 to 12 uM measured after 24 hrs by Western blot analysis. The class given is ADME, cell-based. The settings on record: sw1990, 24 h. A digest of the protocol: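 SW1990 cells treated 24 h, or pretreated 1 h with carboxyl-PTIO (50 µM) before 24 h treatment. Mitochondrial proteins extracted and lysed (30 µg/lane), run on SDS-PAGE, blotted to PVDF and probed with anti-3-nitrotyrosine antibody. Mean ± SD, n = 3.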

Data set [18] in a line: Stability of compound in presence of Cu2+ at 100 uM measured after 1 hr by RP-HPLC analysis. The class given is physicochemical. A digest of the protocol:
as §2

Data set [19] can be described thus: Metal chelating activity assessed as compound-Cu2+ complex formation by measuring change in wavelength at 50 uM measured after 40 mins in presence of H2O2 by UV spectrophotometric method. The procedure, abridged:
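Compound at 50 µM final in PBS (10 mM, pH 7.4) with 50 µM CuCl₂ and H₂O₂ (500 µM, 10 eq.). UV spectrum tracked over 40 min at room temperature, following peaks at 240, 382 and 210 nm.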

The source made the active and inactive calls. The rule behind the calls is not given here.

As usually defined, the IC50 is the concentration that inhibits the measured activity by half. For `O=C(NCCCOc1no[n+]([O-])c1S(=O)(=O)c1ccccc1)c1ccc2cccc(OCc3ccc(B(O)O)cc3)c2n1`, the result in data set [1] was inactive. Besides, the Stability in data set [2] was greater than 80%. In addition, the Drug metabolism entry was “Metabolite_Notdetected” in data set [3], “Metabolite_Notdetected” in [14], “Metabolite_Detected” in data set [15] and “Metabolite_Detected” in data set [17]. Moreover, the concentration for half-maximal inhibition (IC50) is 1.69 µM in the data set with PANC-1 [4], 10.5 µM in the data set on PANC-1 [5], 8.83 µM with SW1990 [8] and 15.4 µM in the data set on SW1990 [16]. Moreover, the result with SW1990 [6], with SW1990 [10], with SW1990 [11] and in the data set with SW1990 [13] was Active. Moreover, the remaining at 24 h in [7] and in data set [12] was greater than 80% in each case. Further, the inhibition in vivo at 20 mg/kg with SW1990 [9] came out at 61.8%. For the same molecule, the Stabilty entry in data set [18] is recorded as “Stable”. For the same molecule, the Activity in data set [19] was 210 nm.

Source of the values: ChEMBL document CHEMBL4732146, “Nitric oxide-donating and reactive oxygen species-responsive prochelators based on 8-hydroxyquinoline as anticancer agents” (Eur J Med Chem, 2021).
